# Compounds with a hit are over-represented: about 4.1% of the library has one in this group of screens.
# T cruzi inh: inhibitors of intracellular T. cruzi growth, primary screen, luminescence, NIH3T3 host cells | T. cruzi beta-gal in NIH3T3, 90 h | 300,000 compounds, 1.4% hits | AID 1885, 2009 | inhibition, % (no concentration beside the values);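 active = mean inhibition across valid replicates above about 55%, limit read from the data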;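 note: signal also drops with host cell toxicity which is not excluded here; 0% = plate median of DMSO wells and 100% = zero luminescence signal; higher percent means less beta-gal luminescence so fewer parasites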
#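 System: Mouse NIH/3T3 fibroblasts infected with β-gal-expressing T. cruzi Tulahuen C4 | Quantity: NIH/3T3 cells, 5,000 per well | Reagent: 5000 reporter trypomastigotes per well | Dosing: Compound pinned at 50 nL/well, DMSO | Schedule: 3 h host attachment, then at least 90 h co-culture | Detection: GalScreen luminescence, 60 min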
# MEKK3 PB1 HTS: modulators of MEKK3-MEK5 PB1 binding, primary screen, biochemical, wildtype MEKK3, multiplex bead flow cytometry, Alexa488-MEK5. Mitogen-activated protein kinase kinase kinase 3 (Homo sapiens), Q99759. bead-based flow cytometry, Alexa488-MEK5 binding to MEKK3; actives lie on both sides; 0 = blocked by unlabeled MEK5, 100 = vehicle. binding response (% of control), % at 10 µM. 290,000 compounds, 1.4% hits;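 active = binding response more than 3 SD above or below the average of its plate-row segment, actives on both sides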;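 note: Alexa488 bead fluorescence after subtracting the streptavidin-only scavenger bead signal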
# Target sequence (Q99759 whole entry, looked up): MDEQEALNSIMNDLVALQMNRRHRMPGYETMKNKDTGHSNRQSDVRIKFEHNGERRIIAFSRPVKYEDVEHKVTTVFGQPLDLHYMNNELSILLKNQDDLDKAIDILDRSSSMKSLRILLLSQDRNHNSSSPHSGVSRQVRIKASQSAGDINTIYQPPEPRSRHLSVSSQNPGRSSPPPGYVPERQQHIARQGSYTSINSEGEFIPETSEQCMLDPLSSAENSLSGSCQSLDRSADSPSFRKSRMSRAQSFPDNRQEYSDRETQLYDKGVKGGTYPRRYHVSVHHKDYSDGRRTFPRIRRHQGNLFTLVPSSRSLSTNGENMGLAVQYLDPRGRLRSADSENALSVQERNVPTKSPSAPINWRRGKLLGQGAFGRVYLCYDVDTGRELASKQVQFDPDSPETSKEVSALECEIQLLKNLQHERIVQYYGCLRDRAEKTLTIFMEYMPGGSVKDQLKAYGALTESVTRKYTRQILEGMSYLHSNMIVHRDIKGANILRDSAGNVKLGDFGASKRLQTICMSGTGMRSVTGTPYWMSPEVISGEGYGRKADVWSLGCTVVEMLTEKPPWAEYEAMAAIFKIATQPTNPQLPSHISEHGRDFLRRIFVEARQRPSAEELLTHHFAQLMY
# NS3 helicase inh: inhibitors of HCV NS3 helicase, primary screen, biochemical, Cy5 molecular beacon fluorescence. 290,000 compounds, 0.56% hits. inhibition, % at 10.9 µM. NS3 helicase DNA unwinding. Hepatitis C virus NS3 helicase. AID 1800, 2009;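 active = inhibition above the mean of all tested compounds plus 3 SD, set per campaign, cut at about 35% in these data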;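 note: 0% = DMSO wells and 100% = thioflavine S control wells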
#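 Assay system: hepatitis C virus NS3 helicase domain fragment enzyme. Also added: annealed dual-labelled DNA beacon duplex, ATP-started. Timing: 1 h reaction at 25 °C, ATP-initiated. Technique: Cy5 fluorescence at 0 and 60 min, beacon hairpin quenching. Evaluation: % inhibition of unwinding. Replication: one well per compound.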
# MEKK2 mut-MEK5: MEK5 binding signal on mutant MEKK2 PB1, primary screen, biochemical, multiplex bead flow cytometry, Alexa488-MEK5; percent response, % at 10 µM; 290,000 compounds, 0.35% hits; Alexa488-MEK5 binding to MEKK2 mutant; in the data active = percent response above about 24%, passing the limit was not always enough
# DNA FID counter: compounds displacing fluorescent DNA intercalator, primary screen, artefact control for HCV NS3 helicase inhibitor project, biochemical, FID fluorescence; DNA fluorescent intercalator displacement; inhibition, % at 7.9 µM; 290,000 compounds, 0.17% hits; in the data active = inhibition above about 37%;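 note: 0% = vehicle and 100% = reference compound; higher means more ethidium bromide displaced from hairpin DNA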
# MEKK2wt PB1 HTS: modulators of MEK5 binding to wildtype MEKK2, primary screen, biochemical, multiplex bead flow cytometry, Alexa488-MEK5. Alexa488-MEK5 binding to MEKK2 WT; actives lie on both sides. 290,000 compounds, 1.1% hits. Mitogen-activated protein kinase kinase kinase 2 (Homo sapiens), Q9Y2U5. binding response (% of control), % at 10 µM. AID 1531, 2009; in the data active = binding response below about 67% or above about 130%
# MEKK2wt confirm: modulators of MEK5 binding to wildtype MEKK2, confirmation, biochemical, single concentration, multiplex bead flow cytometry; binding response (% of control), % at 10 µM; 5,900 compounds, 2.4% hits; AID 1892, 2009; Alexa488-MEK5 binding to MEKK2 WT; actives lie on both sides; shares compounds with MEKK3 PB1 HTS; in the data active = binding response below about 16% or above about 210%; inactive = in between
# MEKK2mut confirm: mutant MEKK2 PB1-MEK5 binding signal retest – biochemical, single concentration, multiplex bead flow cytometry, confirmation; shares compounds with MEKK3 PB1 HTS; Alexa488-MEK5 binding to MEKK2 mutant; percent response, % at 10 µM; 5,900 compounds, 2% hits; AID 1893, 2009; in the data active = percent response mostly above about 71%, no sharp cut-off; inactive = mostly below about 38%;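 note: higher means compound restores mutant binding toward wildtype level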
# MEKK3 confirm: MEKK3 wild-type PB1 binding to MEK5, inhibitors, confirmation, biochemical, bead multiplex flow cytometry, single concentration, wildtype; shares compounds with MEKK3 PB1 HTS; Alexa488-MEK5 binding to MEKK3; active compounds read low; binding response (% of control), % at 10 µM; 5,900 compounds, 1.8% hits;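 active = binding response below 72% of control, or above a set upper limit, though filed actives all read lower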;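 note: 100% = DMSO only wells and 0% = binding blocked by excess unlabeled MEK5; lower values mean stronger disruption of MEK5 binding to MEKK3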
# * marks the source's active call; other numbers are inactive results; · = no result shown; [ ] = another dose, or the depositor's remark.
SMILES,T cruzi inh,MEKK3 PB1 HTS,NS3 helicase inh,MEKK2 mut-MEK5,DNA FID counter,MEKK2wt PB1 HTS,MEKK2wt confirm,MEKK2mut confirm,MEKK3 confirm
CCCCCCCCCCC[N+](C)(C)CC/C=C1/c2ccccc2Sc2ccc(Cl)cc21,51,97,-34,143*,15,278*,195,60,111
CCCN1CCC(=O)N([C@H](CSc2ccc(C)cc2)c2ccccc2)CC1,13,115,·,20,·,157*,174,40,100
CCN(CC)CCC(C)OC(=O)c1ccc(O)cc1O (stereo not drawn),29,102,-7,-10,2,89,·,·,·
Cc1cccc(OCc2nn[nH]n2)c1C,-4,103,-1,9,2,108,·,·,·
O=[N+]([O-])c1ccc(-c2nc(Nc3cccc(O)c3)c3ccccc3n2)cc1,-14,112,-11,19,15,146*,120,4,102
Cn1c(-c2c(N)n(CCc3ccccc3)c3nc4ccccc4nc23)nc2ccccc21,52,107,-11,12,-2,118,·,·,·
COc1cccc(NC(=O)CSc2nnc(-c3ccc(C)cc3)o2)c1,7,82*[inhibitor],1,-6,-1,84,104,3,102
COc1cccc(NC(=O)N2CCCC2C(=O)NCc2ccccc2F)c1 (stereo not drawn),-6,99,-9,5,-2,102,·,·,·
CN(CC(=O)Nc1ccc(F)c(F)c1F)C(=O)CN1C(=O)C2CCCCC2C1=O (stereo not drawn),7,100,-4,4,-2,105,·,·,·
C/C=C(\C)C(=O)NCCN1C2=NC[C@H](Cc3ccccc3)N2C[C@@H]1Cc1ccc(OC)cc1,-7,109,·,16,·,153*,102,-2,103
CCn1c(C)c(C2=CCN(S(=O)(=O)c3ccc(C)cc3)CC2)c2ccccc21,25,85,-7,1,-12,6.0*[inhibitor],104,5,103
O=C(Nc1ccc(OC(F)F)cc1)Nc1cccc(C(F)(F)F)c1,42,113,-14,17,10,209*,115,-1,93
CCN1CCN(C(=O)c2c(-c3c(Cl)cccc3Cl)noc2C)CC1,-4,98,18,0,-5,94,·,·,·
Cc1c(C(=O)NC2CCCc3ccccc32)cccc1[N+](=O)[O-] (stereo not drawn),-3,103,0,1,-5,104,·,·,·
COc1ccc(-c2nc(C(=O)NCCCN3CCOCC3)cc3c2[nH]c2ccccc23)cc1OC,21,105,-101,15,28,137*,150,24,110
COc1ccc(C(=O)CC(=O)C(=O)Nc2ccccc2)cc1,-3,106,21,2,-7,105,·,·,·
CN(C)c1ccc(N/C=C/C(=O)c2ccccc2)cc1,28,100,32,2,-22,102,·,·,·
COc1nc2c(c(-c3cc(Br)cs3)c1C#N)Cc1ccccc1-2,4,133*,3,25,0,127,98,-4,102
CCCCN1CCc2c1nc1ccc(Br)cc1c2N,25,106,9,17,7,147*,148,27,110
O=C(COc1ccc(Br)cc1CNCCc1ccccc1)NCc1ccccc1,51,100,-61,6,22,145*,150,35,112
Cn1c(=O)c(C(=O)CN2CCN(Cc3ccc4c(c3)OCO4)CC2)c(N)n(Cc2ccccc2)c1=O,16,101,-14,4,17,105,·,·,·
Cc1cc(F)ccc1S(=O)(=O)NCC1CC2CCC1C2 (stereo not drawn),-5,97,11,0,-30,95,·,·,·
COc1ccc(C2NCCc3c2[nH]c2ccccc32)cc1COc1ccc(F)cc1 (stereo not drawn),49,62*[inhibitor],-68,2,25,140*,205,69,114
CCN(CC)c1ccc2cc(-c3nnc(-c4ccccc4)o3)c(=O)oc2c1,-20,89,2,-3,-2,60*[inhibitor],75,-14,94
Cc1cc(S(=O)(=O)N2CCOCC2)ccc1OCC(=O)NCc1ccccn1,-14,97,6,-4,-9,101,·,·,·
SMILES,T cruzi inh,MEKK3 PB1 HTS,NS3 helicase inh,MEKK2 mut-MEK5,DNA FID counter,MEKK2wt PB1 HTS,MEKK2wt confirm,MEKK2mut confirm,MEKK3 confirm
Cn1c(=O)c(C(=O)N2CCc3ccccc32)cc2cccnc21,4,·,·,·,·,·,·,·,·
O=C(Nc1ccc2c(c1)CCC2)c1ccccc1F,-5,135*,2,0,-10,103,104,4,104
COc1ccccc1NC(=S)NCCc1c[nH]c2ccccc12,14,92,-5,-5,-2,90,·,·,·
Cc1ccc(-n2ncc3c(NNC(=O)Cc4ccccc4)ncnc32)cc1,6,143*,0,1,-12,108,104,9,106
Cc1ccc(C)c(S(=O)(=O)N2CCCOC2CNC(=O)C(=O)NCc2ccccn2)c1 (stereo not drawn),24,102,1,4,-28,110,·,·,·
O=C(NCCCN1CCCCCC1)C1CC(=O)N(CCc2ccccc2)C1 (stereo not drawn),-20,81,-9,25*,11,147*,154,25,94
O=C(N/N=C\c1ccc(-c2ccc([N+](=O)[O-])cc2)o1)c1ccc2c(c1)OCO2,33,142*,-3,2,0,108,96,-1,99
Fc1ccc(CSc2nnc(-c3ccccn3)o2)cc1,-1,110,-3,4,-8,110,·,·,·
CN(C(=O)c1ccc(Br)o1)C1(C)CCS(=O)(=O)C1 (stereo not drawn),-2,91,8,4,-5,100,·,·,·
CC(CNC(=O)CC(C)(C)C)NC(=O)CC(C)(C)C (stereo not drawn),-6,123*,-2,7,4,102,94,0,102

# High-throughput results: PubChem, several laboratories
